MrgX1 PAM = allosterically activates human MrgX1 receptor signaling | B-score at 10 µM | Q96LB2 | MrgX1-HEK293, Fluo-4 calcium flux, FDSS; stronger effect = higher value | hit rate 0.63% among 310,000 | AID 588675;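 active = plate-corrected calcium response at least 3 library SD above typical, normal starting fluorescence, not activating the receptor alone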;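 note: compound read alongside a low EC10 to EC30 dose of BAM8-22 agonist; peak minus trough fluorescence over baseline measured at the second addition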
Target sequence (Q96LB2 whole entry, looked up): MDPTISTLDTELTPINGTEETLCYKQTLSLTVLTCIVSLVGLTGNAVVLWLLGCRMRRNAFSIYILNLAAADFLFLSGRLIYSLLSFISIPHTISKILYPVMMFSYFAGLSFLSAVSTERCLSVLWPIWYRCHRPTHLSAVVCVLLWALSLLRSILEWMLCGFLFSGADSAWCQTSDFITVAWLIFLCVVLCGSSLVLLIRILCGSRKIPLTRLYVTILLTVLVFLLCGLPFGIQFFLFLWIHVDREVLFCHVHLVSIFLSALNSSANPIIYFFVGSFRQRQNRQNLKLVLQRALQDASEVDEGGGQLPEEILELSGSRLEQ
MrgX1 antag = antagonists of human MrgX1 receptor. Q96LB2. MRGX1-HEK293 calcium flux, Fluo-4, BAM8-22 antagonism; stronger effect = lower value. B-score at 10 µM. hit rate 1.3% among 310,000;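 active = calcium-response B-score plate-corrected more than 3 library SD below zero, starting fluorescence within 5 deviations, no agonist response on first addition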;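 note: peak minus trough fluorescence over baseline after final BAM8-22 challenge near maximal dose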
MrgX1 agonist = agonists of human MrgX1 receptor; Q96LB2; MrgX1-HEK293 cells, Fluo-4 calcium fluorescence, agonist mode; stronger effect = higher value; B-score at 10 µM; hit rate 0.44% among 310,000; AID 588627;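 active = calcium response B-score plate-corrected fluorescence ratio at least 3 library SD, with starting fluorescence B-score inside 5 SD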
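Test system: Stable human MrgX1 HEK293 cell line | Schedule: Overnight plating before 1 h dye loading | Read-out basis: Baseline-normalised fluorescence change ratio, B-scored | Detection: Kinetic calcium dye fluorescence, Fluo-4 NW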
RGS4 pot = RGS4 potentiation or activation; B-score at 10 µM; HEK293 M3R/inducible RGS4, carbachol calcium flux Fluo4; stronger effect = lower value; hit rate 0.92% among 310,000; AID 463111;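 active = B-score of the integrated calcium signal more than 4 SD below the library mean, with starting fluorescence not abnormally high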;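 note: negative B-score means reduced calcium response which marks RGS4 activation or potentiation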
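Material: M3R-expressing HEK293 line, RGS4 induced by doxycycline | Schedule: Overnight RGS4 induction, 30 min dye load 37 °C, 20 min compound RT | Measured by: Fluo4 fluorescence kinetic imaging of calcium | Read-out: Integrated calcium ratio converted to B score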
RGS4 block = inhibitors of human RGS4; AID 463165; HEK293 M3R/RGS4 inducible, Fluo-4 calcium flux; stronger effect = higher value; triggered by carbachol at its EC20; P49798; hit rate 0.45% among 310,000; B-score at 10 µM;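 active = B-score, a plate-corrected calcium signal, over three deviations above library mean, with baseline fluorescence within five deviations of library mean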;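 note: RGS4 expression induced by doxycycline in cells with stable M3 receptor; B-score is computed from the integrated fluorescence ratio over baseline after carbachol; higher B-score means a larger calcium signal and so more RGS4 inhibition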
Target sequence (P49798 whole entry, looked up): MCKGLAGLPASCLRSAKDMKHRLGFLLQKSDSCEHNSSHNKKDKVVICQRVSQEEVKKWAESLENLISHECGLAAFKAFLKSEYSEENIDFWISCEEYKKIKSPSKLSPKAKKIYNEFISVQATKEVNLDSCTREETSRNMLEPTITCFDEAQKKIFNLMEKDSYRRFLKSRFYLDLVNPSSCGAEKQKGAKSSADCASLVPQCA
* hit, by the source's call; i = inactive; x = no result shown. This is a sample that favours compounds with a hit; in the whole collection about 3.5% have one here.

SMILES | MrgX1 PAM | MrgX1 antag | MrgX1 agonist | RGS4 pot | RGS4 block
COc1cc(/C=C(/C#N)C(=O)NC(C)c2ccccc2)cc(OC)c1O (centres undefined) | i | i | 59* | i | i
CCSc1ccc([C@@H]2[C@H]3C(=O)N(C)C(=O)[C@H]3[C@]3(C(=O)OC)CCCCN23)cc1OC | i | i | i | x | x
COc1ccc(S(=O)(=O)N2CCCC2CNC(=O)C(=O)NCc2cccs2)cc1 (centres undefined) | i | i | i | i | i
Cc1[nH]c(C)c(S(=O)(=O)N2CCN(c3ccccc3F)CC2)c1C(=O)N1CCCC1 | i | i | i | i | i
COc1cc(/C=C(\C#N)c2nc(-c3cc4ccccc4oc3=O)cs2)ccc1O | i | -9.2* | i | i | i
COc1ccc(OCC(=O)Nc2c(C(=O)N(CCN(C)C)Cc3ccco3)oc3ccccc23)cc1 | i | -5.1* | i | i | i
NCC(O)(c1ccc(Cl)cc1)c1ccc(Cl)cc1 | i | i | 37* | i | i
CCn1c(C)nc2cc(C(=O)NNC(=O)Nc3cccc(Cl)c3)ccc21 | i | -6.3* | i | i | i
Cc1ccc(-c2csc(Nc3ccc(C(=O)O)cc3)[n+]2Cc2ccccc2)cc1 | 9.1* | i | i | i | i
NS(=O)(=O)c1ccc(CCNCc2cc(Cl)ccc2OCc2ccccc2)cc1 | i | -7.2* | i | i | i
CN1CCN(NC(=O)NC2CCCCC2)CC1 | i | i | i | i | i
CC(C)n1nc(C(=O)Nc2cccc(S(=O)(=O)NCc3ccco3)c2)c2ccccc2c1=O | i | i | i | -7.2* | i
COc1ccc(OC)c(C2C3CN(C(C)C)CC=C3C(C#N)=C(N)C2(C#N)C#N)c1 (centres undefined) | i | i | 27* | i | i
COc1ccc(NC(=O)c2ccc3c(c2)NC(=O)CO3)cc1OC | i | i | i | i | i
COc1cc(/C=N/n2nnnc2N)ccc1OCC(N)=O | i | i | i | i | i
Cc1ccccc1C(=O)N/N=C/c1ccc([N+](=O)[O-])s1 | i | i | i | i | i
NC(=O)c1cc([N+](=O)[O-])ccc1NCc1ccc(N)cc1 | i | i | i | x | x
CCCOc1ccc(S(=O)(=O)n2cc(F)c(=O)[nH]c2=O)cc1 | 7.9* | i | i | i | i
O=C(Nc1ccc(F)cc1F)N1CCN(c2ncccn2)CC1 | i | i | i | i | i
Cc1ccc(C(CNS(=O)(=O)c2ccc(C)cc2)N2CCN(C)CC2)cc1 (centres undefined) | i | i | i | i | i
COc1ccc(S(=O)(=O)N2CC3C4C=CC(C4)C3C2)cc1 (centres undefined) | i | i | i | i | i
Cn1c(=O)c2c(nc(SCC(=O)c3ccccc3F)n2C)n(C)c1=O | i | -7* | i | i | i
COc1ccnc(Oc2ccccc2)c1C(=O)N/C=N/OCc1ccccc1F | i | -5.6* | i | i | i
COc1ccc(OC)c(CCNC(=O)c2ccc3c(=O)[nH]c4c(C(=O)NC(C)C)sc(=S)n4c3c2)c1 | i | -8* | i | -8.8* | i
O=C(NC(NC(=S)Nc1ccc(Cl)cc1Cl)C(Cl)(Cl)Cl)c1cccc([N+](=O)[O-])c1 (centres undefined) | i | i | i | -7.2* | i
SMILES | MrgX1 PAM | MrgX1 antag | MrgX1 agonist | RGS4 pot | RGS4 block
COc1cc(/C=N/N=C(N)N)ccc1OCc1ccc(Cl)cc1 | i | i | 30* | i | i
O=C1NC(=S)N/C1=C/c1cc([N+](=O)[O-])ccc1O | 12* | i | i | i | i
Cc1ccc(SCC(=O)OCC(=O)N(C)CC(=O)Nc2ccc(F)cc2)cc1C | i | i | 48* | i | i
COc1cccc(CNc2cccc3cccnc23)c1O | 15* | i | i | i | i
NC(N)=N/N=C/c1ccc(OCc2ccccc2Cl)cc1 | i | i | i | -10* | i
Cc1ccc(S(=O)(=O)/N=C2/NC(=O)/C(=C/c3cccnc3)S2)cc1 | i | i | 31* | i | i
CC(C)CN(C(=O)COc1ccc(-c2nnco2)cc1)C1CCS(=O)(=O)C1 (centres undefined) | i | i | i | i | i
O=C(c1ccccc1)c1ccc(OCCn2cnc3ccccc3c2=O)cc1 | i | i | i | i | i
Nc1c(C(=O)N/N=C/c2cccnc2)oc2nc(-c3ccco3)cc(-c3ccco3)c12 | i | i | i | i | i
Cc1ccc(/C=C2\CCC3=C2OC(N)=C(C#N)C3c2ccc(C)cc2)cc1 (centres undefined) | i | i | 73* | i | i
Cc1cc(-n2c(C)cc(C(=O)CSc3ncnc4ccccc34)c2C)no1 | i | -4.7* | i | i | i
Cc1cc(C=C2C(=O)c3ccccc3C2=O)c(C)n1-c1cccc(C(=O)O)c1 | 10* | i | i | i | i
O=c1c(Cl)c(O)c2cccc3c4ccccc4n1c23 | i | i | i | i | i
CCn1c(=O)c(C(=O)Nn2c(C)nc3ccccc3c2=O)c(O)c2ccccc21 | i | i | i | i | i
CC(=O)N1N=C(c2ccc(Cl)cc2)OC1c1ccc(C(C)C)cc1 (centres undefined) | i | i | i | -7.9* | i
Cc1ccnc(NC(=O)CSc2ccc3c(c2)OCCO3)c1 | i | i | i | -7.3* | i
Clc1ccc(CSc2snnc2-c2ccccc2)cc1 | i | i | i | -7.2* | i
CCOc1ccc(N(C)S(=O)(=O)c2cc(-c3cc(C)no3)ccc2C(C)C)cc1 | i | -4.8* | i | i | i
N#C/C(=C\c1cc2c(cc1Br)OCO2)c1ccc(C(=O)O)cc1 | i | i | i | i | i
CC(C)CN(C(=O)c1ccc(=O)n(C)n1)c1nc2ccccc2s1 | i | i | i | i | i
CC(C)CN(C(=O)COC(=O)CSc1ccc([N+](=O)[O-])cc1)C1CCS(=O)(=O)C1 (centres undefined) | i | i | i | i | i
COc1ccc(N2C(=O)CN(Cc3ccc(OC)c(OC)c3)C2=S)cc1 | i | i | i | i | i
COc1ccc(OCC(=O)Nc2ccc3c(c2)nc(CCNC(C)=O)n3C)cc1 | i | i | i | i | i
